In the library only some 2.2% were active in any assay of this set; here they are far more common.
Hck Nef HTS: inhibitors of Nef-activated human Hck kinase, primary screen, biochemical, Z-Lyte FRET, 384-well, Hck-YEEI. 0.68% of 220,000 active. Recombinant Hck-YEEI plus Nef, Z-Lyte FRET kinase assay. AID 463187, 2010. inhibition, % at 20 µM;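 active = Hck-Nef kinase inhibition above about 50%, limit read from the data; inactive = inhibition below that limit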;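 note: 0% = DMSO with Hck plus Nef and 100% = Hck alone without Nef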
eIF4E-4G inh: eIF4E–eIF4G protein interaction inhibitors, primary screen, biochemical, uHTS, TR-FRET, eIF4GI fragment. inhibition, % at 21.7 µM. 0.37% of 220,000 active. TR-FRET eIF4E-eIF4GI(517-606) binding, 2 h. Eukaryotic translation initiation factor 4E (Mus musculus) + Eukaryotic translation …;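 active = inhibition above about 30%, limit read from the data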;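 note: 0% = full FRET control wells and 100% = background wells lacking eIF4GI fragment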
p97 inhibitor: inhibitors of human p97 ATPase, primary screen, biochemical | Transitional endoplasmic reticulum ATPase (Homo sapiens), P55072 | recombinant p97 ATPase, Kinase-Glo ATP luminescence, 3 h | inhibition, % at 8 µM | 0.42% of 220,000 active | AID 1481, 2009; in the data active = inhibition above about 15%;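 note: 0% = DMSO vehicle and 100% = wells lacking enzyme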
14-3-3 Bad inh: inhibitors of 14-3-3 zeta/Bad binding, primary screen, biochemical, TR-FRET, bovine 14-3-3 zeta; 14-3-3 protein zeta/delta (Bos taurus), P63103; TR-FRET 14-3-3zeta/Dy647-pBad peptide displacement, 1 h; inhibition, % at 21.7 µM; 0.71% of 220,000 active; AID 781, 2007;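 active = inhibition above about 70%, limit read from the data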;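 note: 0% = full 14-3-3 plus peptide FRET controls and 100% = background without 14-3-3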
Target sequence (P63103 whole entry, looked up): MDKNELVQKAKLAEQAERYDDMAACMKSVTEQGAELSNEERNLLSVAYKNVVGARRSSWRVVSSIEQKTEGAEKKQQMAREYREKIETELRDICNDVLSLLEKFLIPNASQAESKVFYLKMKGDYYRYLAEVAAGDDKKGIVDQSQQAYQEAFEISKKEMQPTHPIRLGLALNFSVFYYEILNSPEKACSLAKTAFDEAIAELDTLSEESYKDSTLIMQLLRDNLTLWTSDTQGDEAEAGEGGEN
PERK inhibitor: block of dimerizer-induced PERK translation repression, primary screen, PERK inhibitor project, CHO PERK-DD cells, SEAP luminescence, HTS; CHO PERK-DD fusion, SEAP luminescence translation reporter; inhibition, % at 5.6 µM; 0.17% of 220,000 active; AID 1416, 2008;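 active = inhibition above the mean inhibition of all tested compounds plus 3 SD, set separately per screening campaign, cut at about 2.9% in these data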;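 note: PERK kinase domain activated by AP20187 dimerizer at 100 nM; 0% = DMSO with dimerizer and 100% = rapamycin at 8.4 µM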
Biofilm kill mix: clotrimazole potentiators killing C. albicans biofilm, primary screen, 4-compound mixtures; C. albicans biofilm persisters + clotrimazole, fluorescence viability; primary screen in compound mixtures of four per well; AID 1242, 2008; inhibition, % at 7.6 µM; 0.02% of 120,000 active;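 active = inhibition above 30.3% in the primary screen of four-compound pools, then above 30% when the compound was retested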;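 note: compounds exposed to preformed 24 h biofilms for 48 h; 0% = untreated biofilm control and 100% = clotrimazole plus chlorhexidine kill blank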
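Test system: C. albicans CAF4-2 wild-type biofilms; buffer or medium: RPMI/MOPS medium, pH 7.0; schedule: 24 h biofilm formation, then 48 h compound exposure, 37 °C; detection: Alamar Blue fluorescence; measure: percent inhibition of biofilm viability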
p97 inh conf: p97 ATPase inhibitors, retest, confirmation, biochemical; 44% of 760 active; shares compounds with p97 inhibitor; AID 1517, 2009; recombinant p97 ATPase, Kinase-Glo ATP luminescence; inhibition, % at 8 µM;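 active = percent inhibition of p97 ATPase above a set limit, the primary screen's mean plus 3 SD, cut at about 15% in these data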;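 note: 0% = DMSO wells and 100% = wells lacking p97 protein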
The depositor's hits bear a star; / = no result shown.

SMILES	Hck Nef HTS	eIF4E-4G inh	p97 inhibitor	14-3-3 Bad inh	PERK inhibitor	Biofilm kill mix	p97 inh conf
COc1ccc(OCC(=O)Nc2ccc(N3CCCCC3)cc2)cc1	13	2	-1	-11	1	4	/
NC(=S)N/N=C/c1coc2ccc(F)cc2c1=O	29	1	0	-5	1	24	/
CCCCOc1ccccc1C(=O)NCC(=O)O	-3	-2	8	-6	0	/	/
O=C(O)CCCN1C(=O)/C(=C\c2ccc(-c3nc4ccccc4s3)o2)SC1=S	20	15	15*	81*	3	8	3
Cc1c(/C=N/Nc2nc3ccccc3[nH]2)c2ccccc2n1C	10	-3	24*	-9	-2	16	17*
Cc1[nH][nH]c(=O)c1C(c1ccc(-c2ccc(Cl)c(C(=O)O)c2)o1)c1c(C)[nH][nH]c1=O	25	-3	16*	19	0	15	35*
COc1cc2c(cc1OC)CN(C(=O)/C=C/c1cccs1)CC2	16	-2	3	1	-2	18	/
COC(=O)c1c(NC(=O)CCCC(=O)O)sc(C)c1C	-2	-3	5	-15	1	/	/
CCOC(=O)c1c(NC(=O)CC(C)C)sc(C(C)=O)c1C	2	-4	-4	-8	0	15	/
NC(=S)N/N=C/c1coc2ccc(O)cc2c1=O	-60	3	15*	-7	-1	6	11
O=C(NCC1CC1)c1onc(CSc2ccncc2)c1C(=O)NCC1CC1	26	-1	/	-6	/	12	/
c1ccc2[nH]c(CN3CCOCC3)nc2c1	2	-1	0	2	0	/	/
Cc1cccc(-n2c(O)c(C=Nc3ccccc3O)c3ccccc3c2=O)n1	3	3	-3	-2	-2	22	/
O=C(Oc1ccccc1C(=O)Nc1ccccc1)c1ccccc1Br	7	-2	23*	-1	1	4	30*
COc1ccc(/C=N/NC(=O)Cn2ccnc2C)cc1OC	4	-5	18*	0	0	13	5
O=[N+]([O-])c1c(NCc2ccco2)ccc2nonc12	3	0	18*	-3	1	16	9
COc1ccc(-c2csc(-c3[nH]cnc3N)n2)cc1	20	-1	5	-15	0	13	/
C=CCn1c(SCC(=O)NCc2ccco2)nc2ccccc2c1=O	19	-1	15*	-10	-1	-3	8
CC1=NN(c2ccccc2)C(=O)C1	-2	0	20*	-4	-1	15	6
CC1(C)CC(NCc2ccccc2)CCO1 (stereo not drawn)	25	-3	4	-5	1	13	/
O=C(NC1(O)C(=O)c2ccccc2C1=O)c1ccc(C(F)(F)F)cc1	10	-2	27*	1	1	14	28*
COc1cc2[nH]c(Cl)c([N+](=O)[O-])c2cc1OC	22	-3	17*	15	1	17	6
COCCCn1c(=NC(C)=O)c(C#N)cc2c(=O)n3cccc(C)c3nc21	39	6	4	4	1	24	/
COC(C[C@@H](O)[C@@H](C)[C@@H](O)COCc1ccccc1)OC	27	-2	/	-2	/	15	/
Cc1cc(SCC(=O)c2ccc(O)c(O)c2)n2nc(C)c(-c3ccccc3)c2n1	-5	-6	15*	-3	-1	28	18*
